Data set [1] is described as follows: CellTiter 96 AQueous one solution cell proliferation assay. It is filed as cell-based. Conditions: human, PLC/PRF/5 cells. The method, boiled down: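 PLC/PRF/5 cells seeded at 2.5×10^4 per well in triplicate and exposed to several concentrations of test compound for 72 h. Viability was read by the CellTiter 96 AQueous one solution assay. Values were taken relative to untreated cells (100%), given as mean±SD of triplicates, and CC50 was derived from the curves.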

Data set [2] relates to HCV RNA replication. As to conditions: read-out: EC50 HCV (Li23), Li23 cell-derived assays, cited from earlier work.
The test system of another data set is DENV RNA replication. Briefly: DENV/Gaussia luciferase. Type of data set: cell-based. Conditions: Dengue virus, BHK-21, 72 h, read-out: EC50 DENV. The method, boiled down:
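BHK-21 cells were seeded at 1×10^4 per well in triplicate and transfected with the DENV replicon plasmid DGL2. At 24 h post-transfection they were treated with several concentrations of test compound for 72 h, then Gaussia luciferase was measured. Signal was expressed relative to untreated cells (100%), mean±SD of triplicates, and EC50 was derived.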

The subject of a further data set is HEV RNA replication. Put plainly: HEV/NanoLuc luciferase. It is filed as cell-based. Conditions: Hepatitis E virus, PLC-PRF-5, 72 h, read-out: EC50 HEV. In a few lines:
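HEV replicon RNA was electroporated into PLC/PRF/5 cells, which were plated at 2.5×10^4 per well in triplicate. Cells were treated with several concentrations of test compound for 72 h, and NanoLuc was read by Nano-Glo. Signal was taken relative to untreated cells (100%), mean±SD of triplicates, and EC50 was derived.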

Another data set has as its system Li23. Conditions: read-out: CC50 HCV (Li23), Li23 cell-derived assays, cited from earlier work.
In a further data set the test system is HuH-7. As to conditions: read-out: CC50 HCV (HuH-7), HuH-7 cell-derived assays, cited from earlier work.
Data set [3] can be described thus: Cell count after trypan blue dye treatment. Conditions: human, HepG2/NTCP cells. Type of data set: cell-based.
A further data set concerns JEV RNA replication. Briefly: JEV replicon Firefly luciferase. It is filed as cell-based. Conditions: Japanese encephalitis virus, 72 h, read-out: EC50 JEV. In a few lines:
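JEV replicon cells (BHKMuarPACLuc rep, maintained with puromycin 10 μg/ml) were seeded at 1×10^5 per well in triplicate. They were treated with several concentrations of test compound for 72 h, then firefly luciferase was measured. Activity was expressed relative to untreated cells (100%), mean±SD of triplicates, and EC50 was derived.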
On the technique in general: A replicon is a self-replicating genome or part of one, used to study replication in cells.

In another data set the test system is HBV. Put plainly: HBV replication assay. As to conditions: Hepatitis B virus, HepG2, read-out: EC50 HBV. Type of data set: cell-based. In a few lines:
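Inoculum was HBV from HepG2.2.15 supernatant, given at 1000 genome equivalents/cell in medium with 4% PEG8000 and 2% DMSO for 24 h. Medium was then replaced and cells were cultured 8 days. Cellular DNA was extracted and HBV DNA quantified by real-time qPCR. Results were taken relative to untreated cells (100%), mean±SD of triplicates.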

Data set [4] concerns HCV RNA replication. As to conditions: read-out: EC50 HCV (HuH-7), HuH-7 cell-derived assays, cited from earlier work.
Data set [5] deals with HBV/NL, covalently closed circular DNA formation to translation of viral mRNAs. Briefly: HBV/NL reporter assay, after entry to translation steps. Type of data set: cell-based, hepatitis B virus. As to conditions: HBV/NL-infected HepG2/NTCPmyc cells, NL activity. (In a reporter assay the amount or activity of a reporter protein is the signal.)
The test system of the next data set is HBV/NL virus entry. Put plainly: HBV/NL reporter assay, entry step. It is filed as cell-based, hepatitis B virus. As to conditions: HBV/NL-infected HepG2/NTCPmyc cells, NL activity. In a few lines:
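Reporter HBV/NL virus came from supernatant of HepG2 cells cotransfected with pUC1.2HBV/NL and pUC1.2HBVΔε. HepG2/NTCPmyc cells were infected at 10–100 genome equivalents with 4% PEG8000 and 2% DMSO overnight, with test compound applied per the entry-step schedule. NanoLuc activity was read with Nano-Glo, relative to untreated cells (100%), mean±SD of triplicates. P was computed vs. untreated.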

For data set [6] the following is noted: compared with N-89; ref [3]; cited from earlier work.

The values below come from publication PMC6047365 (Biochemistry and Biophysics Reports, 2018).

SMILES strings stand for the structures. Where two headings read alike, the source gives them in different places.

The CC50 is the concentration giving 50% cytotoxicity. One may read the EC50 as the midpoint of the concentration-response curve.

`NC(=O)c1ncn([C@@H]2O[C@H](CO)[C@@H](O)[C@H]2O)n1` [RBV, Ribavirin, reference compound] registered a CC50 at 72 h in [1] of more than 100 µM. Further, the EC50 in the data set on HCV RNA replication [2] (ref Mori et al. [16]) is 8.7 to 15.9 µM; with DENV RNA replication it was 15 µM; in the data set with HEV RNA replication, 19 µM; in the data set on JEV RNA replication, 22 µM; in the data set with HBV, more than 100 µM; in the data set with HCV RNA replication [4] (ref Mori et al. [16]), more than 100 µM. Besides, the 50% cytotoxic concentration (CC50) with Li23 (ref Mori et al. [16]) and in the data set on HuH-7 (ref Mori et al. [16]) was more than 100 µM in each case. Further, the CC50 at 9 days in data set [3] is more than 100 µM.
The molecule `OCCCCCCC1COOC2(CCCCCCCCCCC2)OOC1` [N-251, 6-(1,2,6,7-tetraoxaspiro[7.11]nonadec-4-yl)hexan-1-ol] registered a CC50 at 72 h in data set [1] of 56 µM. For the same molecule, the EC50 is 0.059 to 0.29 µM with HCV RNA replication [2] (ref Ueda et al. [4]); 6.5 µM with DENV RNA replication; 13 µM in the data set on HEV RNA replication; 15 µM in the data set on JEV RNA replication; 1.9 µM with HBV; 0.14 to 0.98 µM in the data set on HCV RNA replication [4] (ref Ueda et al. [4]). Further, the CC50 with Li23 (ref Ueda et al. [4]) was 1.1 to 2.8 µM; with HuH-7 (ref Ueda et al. [4]), 0.49 to 3.8 µM. In addition, in data set [5], the “Effect on the process of covalently closed circular DNA formation to translation of viral mRNAs” value is on record as “not inhibited”. Moreover, half-maximal cytotoxicity in [3] (CC50 at 9 days) was put at 16 µM. Also, the “Effect on the process of virus entry” value with HBV/NL virus entry was “did not prevent the process of virus entry”. In [6], the Water solubility result was “higher water solubility than N-89”.
